Results from different studies.
Each line is one published result; the experiments were not run side by side.
Target: Dual specificity mitogen-activated protein kinase kinase 4 (MAP2K4, Homo sapiens, UniProt P45985)
Residues used in one study (P45985 1-399): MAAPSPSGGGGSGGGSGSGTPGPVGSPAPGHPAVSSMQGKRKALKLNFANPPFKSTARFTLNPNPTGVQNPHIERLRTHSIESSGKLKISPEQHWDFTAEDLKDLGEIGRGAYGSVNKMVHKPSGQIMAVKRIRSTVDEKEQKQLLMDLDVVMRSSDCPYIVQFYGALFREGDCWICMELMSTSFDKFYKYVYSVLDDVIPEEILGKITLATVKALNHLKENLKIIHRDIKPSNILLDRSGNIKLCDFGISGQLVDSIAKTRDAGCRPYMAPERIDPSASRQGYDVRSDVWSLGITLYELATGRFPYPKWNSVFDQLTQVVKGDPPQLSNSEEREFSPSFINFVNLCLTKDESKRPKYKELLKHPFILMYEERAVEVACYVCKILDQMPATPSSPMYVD

| SMILES | assay | system | setting | endpoint | value |
| --- | --- | --- | --- | --- | --- |
| Cc1ccc(C(=O)Nc2ccc(CN3CCN(C)CC3)c(C(F)(F)F)c2)cc1C#Cc1cnc2cccnn12 | enzyme activity, inhibitor | – | 23.5 nM | remaining activity | 97% |
| CC(C)(C)c1nc(-c2cccc(NS(=O)(=O)c3c(F)cccc3F)c2F)c(-c2ccnc(N)n2)s1 | enzyme activity, inhibitor, radiometric | – | 1 µM | remaining activity | 87% |
| CC(C)(O)[C@H]1CC[C@H](Nc2ccc3ncc(-c4cccc(C(F)(F)F)c4)n3n2)CC1 | enzyme activity, inhibitor | – | 1 µM | remaining activity | 102% |
| CN(CCCC(F)(F)F)c1nccc(-c2cnn3ncccc23)n1 | binding | – | 1 µM | remaining binding | 100% |
| O=C(Nc1cnn(-c2csc(C(=O)NC3COC3)c2)c1)Nc1ccccc1Cl | enzyme activity, inhibitor | – | 5 µM | remaining activity | 113% |
| CCN1CCN(Cc2ccc(NC(=O)c3ccc(C)c(Oc4ccnc5[nH]ccc45)c3)cc2C(F)(F)F)CC1 | target engagement in cells, inhibitor, chemoproteomics | A-375 | 0.5 µM | inhibition | -23% |
| Nc1ncnc2occ(-c3ccc(NC(=O)Nc4cc(C(F)(F)F)ccc4F)cc3)c12 | cell-free assay, inhibitor | – | 20 µM | remaining signal | 3.9% |
| CN1CCN(c2cnc3c(C4CCN(C(=O)c5ccc(OC(F)(F)F)cc5N)CC4)ncnc3c2)CC1 | cell-free assay, competition with immobilised ligand | – | 1 µM | remaining binding | 100% |
| CC(C)(C)c1nc2c(s1)c1nc(N)ncc1c1ccc(NS(=O)(=O)c3c(F)cccc3F)c(F)c12 | enzyme activity, inhibitor, radiometric | – | 1 µM | remaining activity | 81% |
| C[C@H](c1ccc(F)cc1)N(Cc1cccc(C(=O)O)c1)C(=O)c1cnc2ccccc2c1 | cell-free assay, competition with immobilised ligand | – | 1 µM | remaining binding | 100% |
| Cc1sc(C(=O)NC2COC2)cc1-n1cc(NC(=O)Nc2c(F)cccc2Cl)cn1 | enzyme activity, inhibitor | – | 10 µM | remaining activity | 93% |
